# Source: ChEMBL document CHEMBL1129439, “Synthesis and in vitro characterization of N-[5-(4,5-dihydro-1H-imidazol-2-yl)-2-hydroxy-5,6,7,8- tetrahydronaphthalen-1-yl]methanesulfonamide and its enantiomers: a novel selective alpha 1A receptor agonist” (J Med Chem, 1996)
# Assays:
# [1] = biological target: T1, Alpha-1B adrenergic receptor (Rattus norvegicus, UniProt P15823); assay: In vitro agonist potency towards Alpha-1B adrenergic receptor in rat spleen; assay type: functional, tissue-based
# T1 sequence (P15823 whole entry): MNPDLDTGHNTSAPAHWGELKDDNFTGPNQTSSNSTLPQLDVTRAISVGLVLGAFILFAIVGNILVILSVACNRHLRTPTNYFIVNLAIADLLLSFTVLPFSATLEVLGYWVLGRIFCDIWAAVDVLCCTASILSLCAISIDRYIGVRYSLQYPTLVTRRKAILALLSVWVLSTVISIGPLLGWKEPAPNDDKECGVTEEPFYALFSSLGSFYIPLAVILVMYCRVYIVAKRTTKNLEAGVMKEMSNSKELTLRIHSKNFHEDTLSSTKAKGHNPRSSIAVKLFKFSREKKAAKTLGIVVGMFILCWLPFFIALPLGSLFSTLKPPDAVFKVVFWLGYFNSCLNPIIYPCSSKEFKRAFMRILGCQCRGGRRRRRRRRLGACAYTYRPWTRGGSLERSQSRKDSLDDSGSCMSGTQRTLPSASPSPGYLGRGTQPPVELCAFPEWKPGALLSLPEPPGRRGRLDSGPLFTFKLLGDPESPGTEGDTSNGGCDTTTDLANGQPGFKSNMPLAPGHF
# [2] = biological target: T2, Alpha-1A adrenergic receptor (Bos taurus, UniProt P18130); assay: Binding affinity towards bovine clonal Alpha-1A adrenergic receptor
# T2 sequence (P18130 whole entry): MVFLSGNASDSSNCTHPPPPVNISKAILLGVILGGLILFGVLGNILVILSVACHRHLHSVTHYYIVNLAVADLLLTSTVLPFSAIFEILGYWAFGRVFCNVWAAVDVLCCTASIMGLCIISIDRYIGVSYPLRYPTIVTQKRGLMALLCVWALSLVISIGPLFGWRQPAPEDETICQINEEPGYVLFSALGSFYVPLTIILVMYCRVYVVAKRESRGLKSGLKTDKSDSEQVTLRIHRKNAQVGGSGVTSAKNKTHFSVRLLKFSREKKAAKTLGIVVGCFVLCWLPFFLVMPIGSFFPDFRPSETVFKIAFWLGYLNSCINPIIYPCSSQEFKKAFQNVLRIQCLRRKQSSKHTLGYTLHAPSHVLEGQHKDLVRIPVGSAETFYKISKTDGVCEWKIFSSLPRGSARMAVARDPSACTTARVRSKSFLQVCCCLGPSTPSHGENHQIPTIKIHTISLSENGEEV
# How it was run: (§1)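 Radioligand binding to cloned receptors: bovine α1a for line 1 and rat α1d for line 2.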
# [3] = biological target: T3, Alpha-1A adrenergic receptor (Homo sapiens) (UniProt P35348); assay: Percent response towards alpha 1A adrenergic receptor in canine prostate using phenylephrine as control agonist; assay type: functional, tissue-based; conditions: Canis lupus familiaris; Prostate gland; target entry is the homologue from another species
# T3 sequence (whole entry): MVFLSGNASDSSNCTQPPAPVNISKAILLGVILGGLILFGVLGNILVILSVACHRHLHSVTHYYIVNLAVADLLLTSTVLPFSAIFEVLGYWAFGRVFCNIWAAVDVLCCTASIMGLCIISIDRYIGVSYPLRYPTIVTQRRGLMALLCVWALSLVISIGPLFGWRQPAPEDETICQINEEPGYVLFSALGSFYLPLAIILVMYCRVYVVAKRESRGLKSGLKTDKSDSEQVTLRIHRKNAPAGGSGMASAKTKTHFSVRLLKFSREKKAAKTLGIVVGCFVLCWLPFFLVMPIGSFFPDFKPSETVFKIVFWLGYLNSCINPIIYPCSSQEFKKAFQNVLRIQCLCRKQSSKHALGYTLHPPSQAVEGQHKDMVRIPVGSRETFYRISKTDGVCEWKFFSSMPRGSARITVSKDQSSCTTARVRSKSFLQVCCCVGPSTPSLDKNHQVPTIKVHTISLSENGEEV
# [4] = biological target: T4, Alpha-1A adrenergic receptor (Rattus norvegicus) (UniProt P43140); assay: Percent response towards alpha 1A adrenergic receptor in rat vas deferens using phenylephrine as control agonist; assay type: functional, tissue-based
# T4 sequence (whole entry): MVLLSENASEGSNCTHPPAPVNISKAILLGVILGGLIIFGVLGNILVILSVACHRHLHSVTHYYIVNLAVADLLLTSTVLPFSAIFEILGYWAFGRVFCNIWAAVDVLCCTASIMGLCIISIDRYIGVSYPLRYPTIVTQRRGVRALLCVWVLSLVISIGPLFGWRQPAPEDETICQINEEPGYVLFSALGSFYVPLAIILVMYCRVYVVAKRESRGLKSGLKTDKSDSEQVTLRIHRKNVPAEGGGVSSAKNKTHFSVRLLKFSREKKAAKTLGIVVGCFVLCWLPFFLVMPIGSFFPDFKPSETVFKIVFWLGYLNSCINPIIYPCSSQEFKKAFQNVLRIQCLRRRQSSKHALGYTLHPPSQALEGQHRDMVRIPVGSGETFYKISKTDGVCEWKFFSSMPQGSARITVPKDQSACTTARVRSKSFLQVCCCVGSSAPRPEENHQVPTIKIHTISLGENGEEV
# [5] = biological target: T5, Alpha-1D adrenergic receptor (Rattus norvegicus) (UniProt P23944); assay: Percent response towards alpha 1D adrenergic receptor in rat aorta using phenylephrine as control agonist; assay type: functional, tissue-based
# T5 sequence (whole entry): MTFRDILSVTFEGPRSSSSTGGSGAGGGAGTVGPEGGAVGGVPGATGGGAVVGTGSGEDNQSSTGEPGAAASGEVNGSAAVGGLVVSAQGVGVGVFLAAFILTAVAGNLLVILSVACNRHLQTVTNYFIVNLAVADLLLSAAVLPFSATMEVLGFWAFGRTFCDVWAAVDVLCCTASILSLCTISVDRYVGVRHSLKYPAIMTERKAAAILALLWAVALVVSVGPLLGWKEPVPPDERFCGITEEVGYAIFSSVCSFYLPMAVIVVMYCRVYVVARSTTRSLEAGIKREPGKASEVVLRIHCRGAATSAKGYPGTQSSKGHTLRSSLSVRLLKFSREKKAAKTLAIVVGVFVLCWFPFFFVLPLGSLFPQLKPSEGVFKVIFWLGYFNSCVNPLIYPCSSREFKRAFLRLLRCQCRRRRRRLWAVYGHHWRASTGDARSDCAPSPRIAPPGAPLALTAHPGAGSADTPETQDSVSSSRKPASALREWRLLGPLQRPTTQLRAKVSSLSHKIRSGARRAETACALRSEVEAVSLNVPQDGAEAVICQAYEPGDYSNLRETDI
# [6] = biological target: T6, Alpha-1D adrenergic receptor (Rattus norvegicus, UniProt P23944); assay: In vitro agonist potency towards Alpha-1D adrenergic receptor in rat aorta; assay type: functional, tissue-based
# T6 sequence (P23944 whole entry): T5 sequence (whole entry)
# [7] = biological target: T6, Alpha-1D adrenergic receptor; assay: Binding affinity towards rat clonal Alpha-1D adrenergic receptor; how it was run: as §1
# [8] = biological target: T7, Alpha-1B adrenergic receptor (Mesocricetus auratus, UniProt P18841); assay: Binding affinity towards hamster clonal Alpha-1B adrenergic receptor; assay type: single protein
# T7 sequence (P18841 whole entry): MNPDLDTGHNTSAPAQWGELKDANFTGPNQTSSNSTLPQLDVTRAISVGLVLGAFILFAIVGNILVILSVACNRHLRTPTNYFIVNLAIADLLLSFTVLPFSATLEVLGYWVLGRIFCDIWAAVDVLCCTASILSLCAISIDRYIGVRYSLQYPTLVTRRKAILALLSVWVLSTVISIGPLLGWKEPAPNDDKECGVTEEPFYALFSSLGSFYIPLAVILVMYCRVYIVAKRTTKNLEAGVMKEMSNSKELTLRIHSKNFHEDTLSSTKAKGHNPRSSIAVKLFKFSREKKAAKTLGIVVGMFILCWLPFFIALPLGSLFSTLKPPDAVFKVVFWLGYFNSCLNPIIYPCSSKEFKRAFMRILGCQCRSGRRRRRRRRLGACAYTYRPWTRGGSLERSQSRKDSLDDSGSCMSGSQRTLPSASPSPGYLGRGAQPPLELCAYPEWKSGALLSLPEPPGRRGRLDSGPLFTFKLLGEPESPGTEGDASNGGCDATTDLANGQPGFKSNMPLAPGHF
SMILES,EC50 [1],Ki [2],Emax [3],Emax [4],Emax [5],EC50 [6],Ki [7],Ki [8]
CS(=O)(=O)Nc1c(O)ccc2c1CCC[C@H]2C1=NCCN1,186 nM,17.4 nM,63%,78%,103%,1020 nM,1020 nM,2820 nM
CNC[C@H](O)c1cccc(O)c1 [PHENYLEPHRINE],–,933 nM,100%,100%,100%,–,–,–
Cc1cc(C(C)(C)C)c(O)c(C)c1CC1=NCCN1 [OXYMETAZOLINE],–,13.2 nM,71%,80%,83%,–,–,–
"NCC(O)c1ccc(O)c(O)c1 (single isomer, unassigned) [NOREPINEPHRINE]",–,447 nM,117%,105%,113%,–,–,263 nM
CS(=O)(=O)Nc1c(O)ccc2c1CCC[C@@H]2C1=NCCN1,> 100000 nM,1450 nM,24%,45%,–,> 100000 nM,2950 nM,17400 nM
CS(=O)(=O)Nc1c(O)ccc2c1CCCC2C1=NCCN1 (stereo not given),–,30.2 nM,91%,108%,100%,2570 nM,1350 nM,2090 nM
